Hits are enriched below; roughly 6.4% of the tested compounds scored in any of these assays.
GRIN3A LBD mod: binders of NR3A ligand-binding domain, primary screen, biophysical, differential scanning fluorimetry, uHTS; AID 1259313, 2017; Tm shift relative to glycine control, % at 25 µM; NR3A LBD differential scanning fluorimetry, Tm shift; 0% = protein alone, 100% = glycine-bound protein; Glutamate receptor ionotropic, NMDA 3A (GRIN3A) ligand-binding domain; 340,000 compounds, 2.5% hits;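 active = melting temperature shift of at least 10% of the positive control shift, at one fixed dose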
TbMetRS inhib: T. brucei MetRS inhibitors, primary screen, biochemical, luminescence. 360,000 compounds, 0.4% hits. inhibition, % at 11.9 µM. AID 624268, 2012. methionyl-tRNA synthetase (Trypanosoma brucei brucei). purified T. brucei MetRS, ATP depletion, Kinase-Glo luminescence;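 active = inhibition above a per-plate cutoff of the control wells' mean inhibition plus 3 SD, cut at about 5.5% in these data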;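 also: 0% = DMSO wells median and 100% = median of wells with control inhibitor compound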
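System: purified T. brucei MetRS enzyme / Detection: Kinase-Glo luciferase luminescence reporting remaining unconsumed ATP / Medium: HEPES buffer with MgCl2, KCl, DTT, spermine, BSA, pyrophosphatase / Replication: singlicate, one well per compound / Evaluation: percent inhibition relative to median high and low control wells / Schedule: 2 h aminoacylation at 25 °C after 15 min preincubation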
EBV gp42 inh: Epstein-Barr virus gp42 inhibitors, primary screen, biochemical, uHTS, fluorescence polarization | inhibition, % (tested at 21.74 µM) | Fluorescence polarization binding assay, mP read-out | 220,000 compounds, 0.42% hits | AID 1085, 2008; in the data active = inhibition above about 50%
Target sequence (Q1HVG2 whole entry, looked up): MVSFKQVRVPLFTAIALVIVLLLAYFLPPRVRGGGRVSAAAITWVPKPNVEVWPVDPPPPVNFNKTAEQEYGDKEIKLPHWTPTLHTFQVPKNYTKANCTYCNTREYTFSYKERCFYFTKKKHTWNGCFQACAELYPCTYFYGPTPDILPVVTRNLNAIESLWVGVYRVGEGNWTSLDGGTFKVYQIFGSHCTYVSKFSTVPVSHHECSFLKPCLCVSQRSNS
MPTP block: mitochondrial permeability transition pore inhibitors, primary screen, biochemical, isolated mouse mitochondria, absorbance; Ca2+ swelling absorbance, 30 min; inhibition, % at 10 µM; 360,000 compounds, 1.4% hits;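 active = inhibition of 50% or more, scaled per plate between neutral and stimulator controls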;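 also: 0% = DMSO wells given calcium and 100% = 1 mM EGTA wells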
CHOP inh: inhibitors of CHOP promoter induction, primary screen, cell-based, unfolded protein response, luciferase reporter | inhibition, % at 10 µM | 220,000 compounds, 3.8% hits | CHO-K1 CHOP-promoter luciferase, tunicamycin-induced, 15-18 h;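 active = compounds that reduced the stress-induced luciferase reporter signal by more than about 70% of percent inhibition, limit read from the data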;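 also: 0% = tunicamycin plus vehicle and 100% = wells without tunicamycin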
WT yeast gro inh: growth inhibition of WT strain, primary screen, mitochondrial fusion inhibitor project, WT and mutant strains, chemical genetic; mitochondrial fusion phenotypic screen; inhibition, % at 10 µM; 190,000 compounds, 2.1% hits; AID 1362, 2008; in the data active = inhibition above about 58%; tested in S. cerevisiae
* marks the source's active call; other numbers are inactive results.

For Nc1nn2cc(-c3ccc(Br)cc3)nc2c2ccccc12 the results were GRIN3A LBD mod 27*, TbMetRS inhib 2, EBV gp42 inh -1, MPTP block 0 and CHOP inh 51.
For CCN(CC)c1ccc(NC(=O)c2cnc3ccccn3c2=O)c(C)c1 the results were GRIN3A LBD mod 1, TbMetRS inhib -1, EBV gp42 inh -31, MPTP block 0, CHOP inh 81* and WT yeast gro inh 5.
Screening COc1cc(NC(=O)c2ccc3c(SCC(=O)O)c4c(nc3c2)CCCC4)cc(OC)c1OC returned GRIN3A LBD mod -3, TbMetRS inhib 0, EBV gp42 inh -10, MPTP block 0, CHOP inh 8 and WT yeast gro inh 9.
For S=C1NCCc2ccccc2C1c1ccccc1Cl (configuration not stated) the results were GRIN3A LBD mod 2, TbMetRS inhib 0, EBV gp42 inh -6, MPTP block 0, CHOP inh 21 and WT yeast gro inh 62*.
For COc1cc(NC(=O)Nc2ccccc2)c(OC)cc1NC(=O)CN1CCCCC1 the results were GRIN3A LBD mod -7, TbMetRS inhib -1, EBV gp42 inh 0, MPTP block -4, CHOP inh 90* and WT yeast gro inh 11.
`COc1ccc(CNc2cc(C)ccn2)cc1` gave GRIN3A LBD mod 10*, TbMetRS inhib 1 and MPTP block 0.
Screening COc1ccc(/C=C2\SC(=S)N(CCC(=O)Nc3ccc(O)cc3)C2=O)cc1 returned GRIN3A LBD mod 15*, TbMetRS inhib -1 and MPTP block 6.
`Cc1nc2ccc(NC(=O)c3nn(CC(C)C)c(=O)c4ccccc34)cc2s1` gave GRIN3A LBD mod -14, TbMetRS inhib 0, EBV gp42 inh -5, MPTP block 0, CHOP inh 47 and WT yeast gro inh 64*.
Screening CC(c1ccccc1)C(Cc1nc2ccccc2[nH]1)c1nc2ccccc2[nH]1 (configuration not stated) returned EBV gp42 inh 5, CHOP inh 36 and WT yeast gro inh -6.
Screening C/C(=N/Nc1ncc(Br)cn1)c1ccc(Br)cc1 returned GRIN3A LBD mod -13, TbMetRS inhib -2 and MPTP block 0.
O=C(CNC(=O)c1cccc(Br)c1)N/N=C/c1cccnc1 was read as GRIN3A LBD mod 4, TbMetRS inhib 4 and MPTP block 0.
O=C1NC(=Nc2cccc(O)c2)S/C1=C\c1cccnc1 was read as GRIN3A LBD mod 8, TbMetRS inhib 2, EBV gp42 inh -3, MPTP block 1 and CHOP inh -22.
`Cc1ccc(Nc2nc(-c3c(C)nc4ccccn34)cs2)cc1` gave GRIN3A LBD mod 1, TbMetRS inhib 0, EBV gp42 inh -7, MPTP block 23, CHOP inh 85* and WT yeast gro inh 71*.
`Cc1ccc(/C=C/C2=Cc3c(sc(NC(=O)CSc4n[nH]c(N)n4)c3C#N)C(C)(C)C2)o1` gave EBV gp42 inh 77*, CHOP inh 13 and WT yeast gro inh 19.
O=C(CCl)NC(=O)NC12CC3CC(CC(C3)C1)C2 was read as GRIN3A LBD mod -2, TbMetRS inhib 0, EBV gp42 inh -14, MPTP block -1, CHOP inh 103* and WT yeast gro inh -21.
CC(=O)N1CCN(c2ccccc2NC(=O)COc2ccc(Br)cc2)CC1 was read as GRIN3A LBD mod -14, TbMetRS inhib 0, EBV gp42 inh -13, MPTP block -1, CHOP inh -1 and WT yeast gro inh -15.
For O=C(O)c1[nH]c2ccccc2c1C(c1c(F)cccc1Cl)c1c(C(=O)O)[nH]c2ccccc12 the results were GRIN3A LBD mod 3, TbMetRS inhib 0 and MPTP block -1.
Screening COCCn1c(SCC(=O)NC2CC2)nc2ccccc21 returned GRIN3A LBD mod 4, TbMetRS inhib 0 and MPTP block -2.
Screening O=C(N/C(=C/c1ccc(Cl)cc1)c1nc2ccccc2[nH]1)c1ccco1 returned GRIN3A LBD mod 0, TbMetRS inhib -1, EBV gp42 inh -14, MPTP block 0, CHOP inh -9 and WT yeast gro inh -5.
`COc1ccc(S(=O)(=O)N(C)C[C@H]2Oc3c(NC(=O)CCC(F)(F)F)cccc3C(=O)N([C@H](C)CO)C[C@@H]2C)cc1` gave GRIN3A LBD mod 10*, TbMetRS inhib 0 and MPTP block -2.
Cc1ccc2nc(-c3ccc(NC(=O)Cc4cccs4)cc3)[nH]c2c1 was read as GRIN3A LBD mod 34*, TbMetRS inhib 0, EBV gp42 inh -11, MPTP block 0, CHOP inh 79* and WT yeast gro inh -5.
`O=C(Nc1ccccn1)c1ccc2nc(-c3ccccc3)c(-c3ccccc3)nc2c1` gave EBV gp42 inh -11, CHOP inh -30 and WT yeast gro inh -20.
`COc1ccc(NC(=O)CN(C)CC(=O)NC2CCC(C)CC2)cc1` (configuration not stated) gave GRIN3A LBD mod 0, TbMetRS inhib 0 and MPTP block 0.
For Cc1cc(OC(=O)c2cc(F)c(F)cc2Cl)nc(C)n1 the results were GRIN3A LBD mod -1, TbMetRS inhib -1, EBV gp42 inh -23, MPTP block 1, CHOP inh -21 and WT yeast gro inh -8.
`COc1ccc(CN2C(=O)c3cccnc3C2=O)cc1S(=O)(=O)NCc1ccccc1` gave GRIN3A LBD mod -3, TbMetRS inhib 0 and MPTP block -1.
O=C(Nc1nccs1)c1sc2ccccc2c1Cl was read as GRIN3A LBD mod -19, TbMetRS inhib -1, EBV gp42 inh 9, MPTP block 6, CHOP inh 24 and WT yeast gro inh 19.
